Here are results for 71 compounds from ChEMBL document CHEMBL4513216, “Probing the Open Global Health Chemical Diversity Library for Multistage-Active Starting Points for Next-Generation Antimalarials” (ACS Infect Dis, 2020).

Molecules are shown by their SMILES.

This series in a line: Toxicity liver stage against HepG2, at 10uM. Type of series: cell-based. Further details: test concentration 10 uM, cell line HepG2-A16-CD81EGFP. The note with it: human, HepG2-A16-CD81EGFP cells; read-out: INHIBITION
An outline of the steps:
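Uninfected HepG2-A16-CD81EGFP cells, 3 × 10^3 per well, 1536-well, plated on prespotted compound at 10 μM final, parasite-free screening media added to match infected plates; puromycin 10 μM positive, DMSO 0.5% negative; run in parallel with 48 h PbLuc assay at 37 °C, 5% CO2; viability by CellTiter-Glo luminescence, normalized to controls.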
With `Cc1ccccc1C(C)NC(=O)CN1CCN(Cc2cccs2)CC1` (stereo unspecified), the cytotoxicity at 10 µM stood at 48.9%.

For the compound `CC(=O)N1CCN(C[C@H]2CC[C@@H](Cc3ccc4ncccc4c3)O2)CC1`, the cytotoxicity at 10 µM was -9.14%.

For the compound `CCS(=O)(=O)N1CCC2(CC1)c1ncc(-c3cccnc3)n1CCN2C`, the cytotoxicity at 10 µM is -103%.

With `Cn1cc(-c2cnc(N3CCCC3)nc2)cc1C(=O)N1CCOCC1`, the cytotoxicity at 10 µM was -3.87%.

Turning to `CN(Cc1ccccc1)CC1CC2(CO1)CN(Cc1nccs1)C2` (stereo unspecified), the cytotoxicity at 10 µM came out at 8.88%.

As for `NC(=O)c1cccc(CCNC(=O)N2Cc3ccccc3C2)c1`, the cytotoxicity at 10 µM was -9.86%.

Consider `CSc1ccc(CCNC(=O)Cc2c(C)n[nH]c2C)cc1`, for which the cytotoxicity at 10 µM was determined as 1.02%.

Regarding `CC(=O)NCCCC(=O)N1CCc2[nH]c(-c3ccccc3)nc2C1`, the cytotoxicity at 10 µM is -3.73%.

On to `N#Cc1ccc(C(=O)N(C2CC2)C2CC(=O)NC2=O)cc1` (stereo unspecified), for which the cytotoxicity at 10 µM was -4.64%.

Regarding `COc1ncccc1C(=O)N1CC[C@]2(C[C@@H](Oc3cccnc3)CO2)C1`, the cytotoxicity at 10 µM is 4.43%.

`c1ccc(COCCN2CCc3[nH]cnc3C2c2ccco2)cc1` (stereo unspecified): the cytotoxicity at 10 µM was -2.01%.

On to `Cc1ccc(NC2CCN(C(=O)c3ccc(F)cc3Cl)CC2)nn1`, for which the cytotoxicity at 10 µM is -14.1%.

In the case of `Cc1cc(CN2CCN(C(=O)NCc3csc(C)n3)CC2)on1`, the cytotoxicity at 10 µM is -2.95%.

On to `O=C(Nc1cnccn1)[C@@H]1COC[C@H]2CN(C3CCCC3)C[C@H]21`, for which the cytotoxicity at 10 µM was -21.9%.

Regarding `O=C(CN1CCCCC1C1OCCO1)Nc1ccc(F)c(F)c1` (stereo unspecified), the cytotoxicity at 10 µM is -3.53%.

With `Cc1cccc(C)c1OCC(=O)NS(=O)(=O)c1c(C)noc1C`, the cytotoxicity at 10 µM is -2.28%.

For `Cc1cc(CCC(N)=O)cc(C2CCCN2Cc2ccnn2C)n1` (stereo unspecified), the cytotoxicity at 10 µM is -19.8%.

For the compound `OC(COc1ccc(F)cc1)CN1CCC(Cn2cccn2)CC1` (stereo unspecified), the cytotoxicity at 10 µM was -9.07%.

With `CCN1CCC(CC(=O)N2CCc3sc(C(=O)N(C)C)cc3C2)CC1`, the cytotoxicity at 10 µM is -21.1%.

As for `COC(=O)c1cccc(NCC(=O)NC(N)=O)c1`, the cytotoxicity at 10 µM came to 6.88%.

Turning to `O=C1NC[C@H]2CN(Cc3ccnc4ccccc34)CCN12`, the cytotoxicity at 10 µM was -3.66%.

Regarding `COc1cccc(F)c1CN1CCC(c2nc(C)cc(C)n2)C1` (stereo unspecified), the cytotoxicity at 10 µM amounted to 6.83%.

For `O=C(CCC1CCCN(C(=O)CCc2ccc(F)c(F)c2)C1)NC1CC1` (stereo unspecified), the cytotoxicity at 10 µM amounted to 2.49%.

For the compound `O=C(c1nnn(-c2ccc(C(F)(F)F)cc2)n1)N1CC(O)C1`, the cytotoxicity at 10 µM was -4.63%.

For the compound `CNS(=O)(=O)Cc1cccc(CNc2ccc(Cl)cn2)c1`, the cytotoxicity at 10 µM was -5.71%.

Take `COc1cccc(CN(Cc2ccco2)Cc2[nH]cnc2C)c1`: the cytotoxicity at 10 µM amounted to 3.77%.

In the case of `CCc1nn(C)c(Cl)c1CN1CCCC(c2cc(O)nc(C)n2)C1` (stereo unspecified), the cytotoxicity at 10 µM is -2.37%.

As to `O=S(=O)(N1CCCCCC1)N1CCCN(CC2CCCO2)CC1` (stereo unspecified), the cytotoxicity at 10 µM was found to be 0.863%.

Consider `CCOCC1CN(C(=O)c2ccoc2)Cc2cnn(C)c21` (stereo unspecified), for which the cytotoxicity at 10 µM was determined as 0.13%.

As to `CCc1nc(C)c(C(=O)NCCNC(=O)Cc2cccc(F)c2)s1`, the cytotoxicity at 10 µM was 1.98%.

In the case of `CSCC(C)(O)CNC(=O)c1ccc(F)cc1Br` (stereo unspecified), the cytotoxicity at 10 µM turned out to be 0.369%.

Regarding `Cc1nc[nH]c1CN1CCN(C(=O)c2cccs2)[C@H]2CS(=O)(=O)C[C@H]21`, the cytotoxicity at 10 µM was -0.0714%.

For `COc1ccc(O[C@H]2COCCN(Cc3c[nH]c4ccccc34)C2)cc1`, the cytotoxicity at 10 µM came to 1.82%.

In the case of `NC(=O)COc1ccc(CNCc2ccc(F)c(F)c2)cc1`, the cytotoxicity at 10 µM is -15.2%.

As to `Cn1c(=O)c2c(n3ncnc13)NC(=O)CC2c1ccc(F)cc1` (stereo unspecified), the cytotoxicity at 10 µM was found to be 5.64%.

For `Cc1nnc2n1CCN(Cc1nc3c(F)cccc3[nH]1)C2`, the cytotoxicity at 10 µM is -2.3%.

For `COc1cc(C(C)=O)ccc1SCC(=O)Nc1ccc(C)cn1`, the cytotoxicity at 10 µM was found to be 4.43%.

With `O=c1ccc(-n2ccnc2)nn1CCNS(=O)(=O)c1ccccc1Cl`, the cytotoxicity at 10 µM was -0.947%.

As to `COc1ccccc1N1CCN(C(=O)CCn2nnnc2C)CC1(C)C`, the cytotoxicity at 10 µM was 6.48%.

Consider `CCn1ccnc1CNCC1CCCN1c1cc(NC)ncn1` (stereo unspecified), for which the cytotoxicity at 10 µM came to 3.37%.

With `Cc1cc(C)cc(NC(=O)Cc2c(C)nc3c(c2C)c(=O)[nH]n3C)c1`, the cytotoxicity at 10 µM amounted to 10.6%.

In the case of `CCc1ncc2c(n1)CN(Cc1nc(-c3ccoc3)no1)CC2`, the cytotoxicity at 10 µM was determined as 1.61%.

As for `O=C(NCc1ccc(F)cc1)NCC(O)(c1cccs1)C1CC1` (stereo unspecified), the cytotoxicity at 10 µM was -1.13%.

In the case of `CCc1sc(C(=O)N2CCC(Nc3ccc(C)nn3)CC2)cc1C`, the cytotoxicity at 10 µM amounted to 1.86%.

Take `O=C1NCCCCC1NC(=O)N1CCc2ccccc21` (stereo unspecified): the cytotoxicity at 10 µM was -0.734%.

As to `CC(=O)NCC(=O)N1Cc2nccn2CC(COc2cccnc2)C1` (stereo unspecified), the cytotoxicity at 10 µM is -2.6%.

As for `Cn1ccc(CN2CCC(CC(=O)N3CCCC3)CC2)cc1=O`, the cytotoxicity at 10 µM was -12.6%.

On to `CN1CCC(c2nnc(CN3CCOCC3)n2C)CC1`, for which the cytotoxicity at 10 µM is -1.16%.

Take `O=C(C1SCCc2sccc21)N1CCN(CC(F)F)CC1` (stereo unspecified): the cytotoxicity at 10 µM is -4.5%.

As for `COc1ccc(CN2CCO[C@H]3CN(C4CCCC4)CC[C@H]3C2=O)cc1`, the cytotoxicity at 10 µM was -138%.

As to `Fc1ccc(OC2CCN(Cc3nnc(-c4ccco4)o3)CC2)cc1`, the cytotoxicity at 10 µM is -2.56%.

Regarding `CN(C(=O)COc1ccc(F)cc1)[C@@H]1CS(=O)(=O)C[C@H]1O`, the cytotoxicity at 10 µM is -2.62%.

As for `CC(C)CCCC1CN(C(=O)c2cnc[nH]2)CCO1` (stereo unspecified), the cytotoxicity at 10 µM turned out to be 2.83%.

Consider `O=C(CC1CC1)N(Cc1cccnc1)CC1CCN(C2CCCC2)CC1`, for which the cytotoxicity at 10 µM came to 5.95%.

Consider `CN(C)S(=O)(=O)N1CC(c2nc(N)ncc2-c2ccc(F)cc2)C1`, for which the cytotoxicity at 10 µM is -4.64%.

For the compound `O=C(c1cccc(CO)n1)N1CCOC(c2ccc(Cl)c(Cl)c2)C1` (stereo unspecified), the cytotoxicity at 10 µM was -10.4%.

Take `Cc1ccc(-c2ccnc(NCC3(N(C)C)CCOCC3)n2)c(C)n1`: the cytotoxicity at 10 µM was determined as 13.1%.

Regarding `O=C(CCn1cc(Cl)cn1)N1CCC2(CC1)OCCCC2O` (stereo unspecified), the cytotoxicity at 10 µM is -135%.

In the case of `O=C1CC(c2ccsc2)c2snc(C(=O)O)c2N1` (stereo unspecified), the cytotoxicity at 10 µM was -0.772%.

Consider `Cc1nnc(SCC(=O)c2cc3c(cc2Cl)NC(=O)C3)s1`, for which the cytotoxicity at 10 µM came out at 5.42%.

In the case of `CCn1nc(C(C)C)cc1C(=O)N1CC(OCc2ccccc2F)C1`, the cytotoxicity at 10 µM is -4.62%.

In the case of `O=C(O)C(c1ccc(O)cc1)N1CCC(N2CCSCC2)CC1` (stereo unspecified), the cytotoxicity at 10 µM stood at 0.646%.

As to `Cc1nn(C)c(N(C)C)c1CNCc1cccnc1N1CCOCC1`, the cytotoxicity at 10 µM was -141%.

Regarding `COCC1CN(C(C)=O)CCN(c2cc(C)ncn2)C1` (stereo unspecified), the cytotoxicity at 10 µM was determined as 4.96%.

In the case of `Cc1ccc(S(=O)(=O)c2ncccc2CN2CCOCC2)cc1`, the cytotoxicity at 10 µM was -41%.

Regarding `O=C(c1cccc(Cn2ccnc2)c1)N1CCCC(n2cccn2)C1` (stereo unspecified), the cytotoxicity at 10 µM was -0.603%.

For the compound `CCNC(=O)N(C)C1CCN(Cc2ncc(C)c(OC)c2C)CC1`, the cytotoxicity at 10 µM was -0.514%.

Consider `Cc1oc(-c2ccco2)nc1CC(=O)N1CCC(CCO)C1` (stereo unspecified), for which the cytotoxicity at 10 µM is -2.02%.

On to `c1ccc(-c2noc3c2CN(CC2CC2)CC3)cc1`, for which the cytotoxicity at 10 µM was -13.2%.

On to `O=C(Nc1nccs1)NC1CCOc2ccccc21` (stereo unspecified), for which the cytotoxicity at 10 µM was determined as 6.78%.

As to `CN(Cc1ccc(F)cc1)S(=O)(=O)N1CCOCC1`, the cytotoxicity at 10 µM came out at 2.35%.
